Data as given in ChEMBL document CHEMBL1152821, “Discovery of novel DNA gyrase inhibitors by high-throughput virtual screening” (Antimicrob Agents Chemother, 2007).
Activity calls are given as the source filed them. No cut-off for these calls is given here.

Key:
Nucleic Acid [1] = assay: Binding affinity to pGEM2 DNA assessed as DNA intercalation at 1600 uM by DNA unwinding assay; assay type: nucleic-acid assay
How it was run: (§1)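 Drug-induced DNA unwinding measured with pGEM2 plasmid DNA relaxed by wheat germ DNA topoisomerase I, following a previously described method.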

[2] = Inhibition of Escherichia coli recombinant DNA gyrase-mediated supercoiling of relaxed pRSET A-DNA by agarose gel electrophoresis
How it was run: (§2)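 Gyrase reconstituted from purified GyrA and GyrB (1:1.4); substrate is pRSET A relaxed with wheat germ topo I. 0.5 μg DNA and drug preincubated on ice 10 min in Tris-acetate pH 7.9, KOAc, Mg acetate, DTT, 1.5 mM ATP, spermidine, BSA. Started with 2.5 nM GyrA/3.5 nM GyrB, 30°C 30 min, then SDS/EDTA stop. 1% agarose gel, ethidium stain, densitometry; % supercoiled versus no-drug control.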

Nucleic Acid [3] = assay: Binding affinity to pGEM2 DNA assessed as DNA intercalation at 1.6 mM by DNA unwinding assay
Escherichia coli [4] = assay: Inhibition of Escherichia coli DNA gyrase B ATPase activity up to 1.5 mM by spectrophotometry
How it was run: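 DNA-independent ATPase of purified E. coli GyrB (40 nM) with 2 mM ATP, read spectrophotometrically by coupling ATP hydrolysis to NADH oxidation. Ki calculated as Ki(app)/(1 + [ATP]/Km), with Km 0.3 mM for E. coli gyrase ATPase.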

Nucleic Acid [5] = assay: Binding affinity to pGEM2 DNA assessed as DNA intercalation at 100 uM by DNA unwinding assay; assay type: nucleic-acid assay; how it was run: as §1
[6] = Inhibition of Escherichia coli DNA gyrase B ATPase activity by spectrophotometry
How it was run: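 DNA-independent ATPase of purified E. coli GyrB (40 nM) with 2 mM ATP. ATP hydrolysis coupled to NADH oxidation and read spectrophotometrically. Ki calculated from Ki(app) as Ki = Ki(app)/(1 + [ATP]/Km), taking Km 0.3 mM for E. coli gyrase ATPase.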

Escherichia coli [7] = assay: Inhibition of Escherichia coli recombinant DNA gyrase-mediated supercoiling activity of relaxed pRSET A-DNA at 192 uM by agarose gel electrophoresis; set-up: scale not given: the % may be the effect or the level left
How it was run: (§3)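 GyrA and GyrB, expressed in E. coli XL1-Blue and purified, reconstituted 1:1.4 (2.5 nM GyrA, 3.5 nM GyrB). Substrate was 0.5 μg relaxed pRSET A DNA (topoisomerase I-relaxed). Buffer: 25 mM Tris-acetate pH 7.9, 20 mM K acetate, 10 mM Mg acetate, 2 mM DTT, 1.5 mM ATP, 5 mM spermidine, 50 μg/ml BSA. Drug preincubated 10 min on ice; reaction 30 min at 30°C. Run on 1% agarose 20 h, stained with ethidium bromide, bands quantitated. % supercoiled DNA expressed relative to no-drug control.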

[8] = target: T1, DNA gyrase (Escherichia coli) (UniProt P0AES6+P0AES4); assay: Inhibition of Escherichia coli recombinant DNA gyrase assessed as enzyme-mediated supercoiling of relaxed pRSET A-DNA at 640 uM by agarose gel electrophoresis; assay type: protein-complex assay; set-up: scale not given: the % may be the effect or the level left; how it was run: as §3
Nucleic Acid [9] = assay: Binding affinity to pGEM2 DNA assessed as DNA intercalation at 640 uM by DNA unwinding assay; assay type: nucleic-acid assay
Escherichia coli [10] = assay: Antibacterial activity against Escherichia coli XL1-Blue assessed as complete inhibition at 192 uM with in 30 mins; assay type: functional, organism-based
How it was run: (§4)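 Log-phase E. coli XL1-Blue (overnight LB cultures at 37°C diluted to OD595 0.05 in fresh LB, shaken at 37°C until log phase) transferred into flasks containing filter-sterilized drug at various concentrations. Shaking growth continued at 37°C. Growth followed by culture absorbance at OD595 over time.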

Escherichia coli [11] = assay: Antibacterial activity against Escherichia coli XL1-Blue assessed as growth inhibition at 21 uM after 60 mins; assay type: functional, organism-based; how it was run: as §4
Escherichia coli [12] = assay: Antibacterial activity against Escherichia coli XL1-Blue assessed as growth inhibition at 64 uM after 30 mins; assay type: functional, organism-based; how it was run: as §4
[13] = target: T1, DNA gyrase (Escherichia coli); assay: Inhibition of Escherichia coli recombinant DNA gyrase assessed as enzyme-mediated supercoiling of relaxed pRSET A-DNA at 640 uM by agarose gel electrophoresis in presence of 0.01% Triton X-100; assay type: protein-complex assay; set-up: scale not given: the % may be the effect or the level left; how it was run: as §3
[14] = target: T1, DNA gyrase (Escherichia coli); assay: Inhibition of Escherichia coli recombinant DNA gyrase assessed as enzyme-mediated supercoiling of relaxed pRSET A-DNA at 170 uM by agarose gel electrophoresis in presence of 0.025% Triton X-100; assay type: protein-complex assay; set-up: scale not given: the % may be the effect or the level left; how it was run: as §2
[15] = target: T1, DNA gyrase (Escherichia coli); assay: Inhibition of Escherichia coli recombinant DNA gyrase assessed as enzyme-mediated supercoiling of relaxed pRSET A-DNA at 170 uM by agarose gel electrophoresis in presence of 0.01% Triton X-100; assay type: protein-complex assay; set-up: scale not given: the % may be the effect or the level left; how it was run: as §2
Nucleic Acid [16] = assay: Binding affinity to pGEM2 DNA assessed as DNA intercalation at >=50 uM by DNA unwinding assay; assay type: nucleic-acid assay; how it was run: as §1
[17] = target: T1, DNA gyrase (Escherichia coli); assay: Inhibition of Escherichia coli recombinant DNA gyrase assessed as enzyme-mediated supercoiling of relaxed pRSET A-DNA at 170 uM by agarose gel electrophoresis; assay type: protein-complex assay; set-up: scale not given: the % may be the effect or the level left; how it was run: as §2

For `O=Cc1c[nH]nn1`, the Activity (Nucleic Acid [1]) was “inactive” and the IC50 [2] was 737 µM.

In the case of `NC(=O)c1[nH]cnc1N`, the Activity (Nucleic Acid [1]) is reported as “inactive”, the Activity (Nucleic Acid [3]) is reported as “inactive” and the IC50 [2] is reported as 814 µM. The Activity (Escherichia coli [4]) was “inactive”.

For `O=c1[nH]nc(-c2cc(-c3ccccc3)nc3ccccc23)o1`, the Activity (Nucleic Acid [5]) was “inactive” and the IC50 [2] was 72 µM.

With `O=NNc1cnc(O)nc1O` the Activity (Nucleic Acid [1]) was “inactive”, the Ki [6] was 149 µM and the Activity (Escherichia coli [7]) was > 30%. The Activity [8] was 10%, the IC50 [2] was 338 µM and the Activity (Nucleic Acid [9]) was “inactive”. For the same compound, the Activity (Escherichia coli [10]) was “Active”, the Activity (Escherichia coli [11]) was “Active” and the Activity (Escherichia coli [12]) was “Active”. For the same compound, the Activity [13] was 17%.

`CO[C@@H]1[C@@H](OC(=O)c2ccc(C)[nH]2)[C@@H](O)[C@@H](Oc2ccc3c(O)c(NC(=O)c4c[nH]c(C(=O)Nc5c(O)c6ccc(O[C@H]7OC(C)(C)[C@H](OC)[C@@H](OC(=O)c8ccc(C)[nH]8)[C@H]7O)c(C)c6oc5=O)c4C)c(=O)oc3c2C)OC1(C)C` [COUMERMYCIN] showed an IC50 [2] of 0.04 µM.

`O=C(O)c1cn(C2CC2)c2cc(N3CCNCC3)c(F)cc2c1=O` [CIPROFLOXACIN] gave an IC50 [2] of 1.2 µM.

Work on `O=c1ccc2nccc3c4ccccc4n1c23` [CANTHIN-6-ONE] yielded an Activity [14] of 12%, an Activity [15] of 13% and an IC50 [2] of 50 µM. The Activity (Nucleic Acid [16]) was “Active” and the Activity [17] was 7%.
